Test results published in ChEMBL document CHEMBL1156261, “Evaluation of substituted N,N'-diarylsulfonamides as activators of the tumor cell specific M2 isoform of pyruvate kinase” (J Med Chem, 2010).
The source made the active and inactive calls. The rule behind the calls is not given here.

Biological target: Pyruvate kinase PKLR (Homo sapiens) (UniProt P30613)
Test: Activation of PKL assessed as ATP product formation by luminescent pyruvate kinase-luciferase coupled assay relative to control
Design: concentration or dose not given beside the values
In short: (§1)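 Luciferase-coupled ATP production assay run as for PKM2: imidazole pH 7.2 buffer with KCl, MgCl2, Tween 20 and BSA, 0.1 mM ADP, 0.5 mM PEP, 1 h at r.t., Kinase-Glo luminescence. Enzyme final concentrations were PKM1 1 nM, PKL 0.1 nM, PKR 0.1 nM. % activation normalized to DMSO (neutral) and no-enzyme controls.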

Sequence of Pyruvate kinase PKLR (Homo sapiens) (P30613 whole entry, looked up): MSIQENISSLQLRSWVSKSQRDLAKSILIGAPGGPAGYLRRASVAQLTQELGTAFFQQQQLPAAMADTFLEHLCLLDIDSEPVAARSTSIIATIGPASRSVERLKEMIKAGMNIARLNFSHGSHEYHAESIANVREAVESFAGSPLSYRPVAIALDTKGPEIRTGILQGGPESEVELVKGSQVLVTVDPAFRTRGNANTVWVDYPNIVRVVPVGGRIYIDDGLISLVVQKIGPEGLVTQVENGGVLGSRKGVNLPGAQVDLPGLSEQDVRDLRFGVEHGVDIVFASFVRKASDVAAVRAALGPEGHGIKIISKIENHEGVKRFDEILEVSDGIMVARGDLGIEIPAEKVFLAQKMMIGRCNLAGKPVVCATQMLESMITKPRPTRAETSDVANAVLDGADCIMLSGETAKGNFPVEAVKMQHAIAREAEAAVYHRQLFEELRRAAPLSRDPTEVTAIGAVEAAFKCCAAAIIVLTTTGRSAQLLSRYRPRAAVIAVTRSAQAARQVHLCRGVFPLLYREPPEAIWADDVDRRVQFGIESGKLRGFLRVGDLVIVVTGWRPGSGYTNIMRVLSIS

SMILES	Activity [%]
O=S(=O)(c1ccc2c(c1)OCCO2)N1CCN(S(=O)(=O)c2ccc3c(c2)OCCO3)CC1	< 30
Cn1ccc2cc(S(=O)(=O)N3CCN(S(=O)(=O)c4c(F)cccc4F)CC3)ccc21	< 30
O=S(=O)(c1ccc2c(c1)OCCO2)N1CCN(S(=O)(=O)c2ccc(F)cc2F)CC1	< 30
O=S(=O)(NCCCCCCNS(=O)(=O)c1c(F)cccc1F)c1ccc2c(c1)OCCO2	< 30
C[C@H]1CN(S(=O)(=O)c2c(F)cccc2F)CCN1S(=O)(=O)c1ccc2c(c1)OCCO2	< 30
COc1cc(F)c(S(=O)(=O)N2CCN(S(=O)(=O)c3ccc4c(c3)OCCO4)CC2)c(F)c1	< 30
O=S(=O)(c1ccc2c(c1)OCCCO2)N1CCN(S(=O)(=O)c2c(F)cccc2F)CC1	< 30
O=S(=O)(c1c(F)cccc1F)C1CCN(S(=O)(=O)c2ccc3c(c2)OCCO3)CC1	< 30

Biological target: Pyruvate kinase PKLR (Homo sapiens) (UniProt P30613)
Test: Activation of PKR assessed as pyruvate formation by fluorescent pyruvate kinase-lactate dehydrogenase coupled assay relative to control
Design: concentration or dose not given beside the values

SMILES	Activity [%]
O=S(=O)(c1ccc2c(c1)OCCO2)N1CCN(S(=O)(=O)c2ccc3c(c2)OCCO3)CC1	< 30
Cn1ccc2cc(S(=O)(=O)N3CCN(S(=O)(=O)c4c(F)cccc4F)CC3)ccc21	< 30
O=S(=O)(c1ccc2c(c1)OCCO2)N1CCN(S(=O)(=O)c2ccc(F)cc2F)CC1	< 30
O=S(=O)(NCCCCCCNS(=O)(=O)c1c(F)cccc1F)c1ccc2c(c1)OCCO2	< 30
C[C@H]1CN(S(=O)(=O)c2c(F)cccc2F)CCN1S(=O)(=O)c1ccc2c(c1)OCCO2	< 30
COc1cc(F)c(S(=O)(=O)N2CCN(S(=O)(=O)c3ccc4c(c3)OCCO4)CC2)c(F)c1	< 30
O=S(=O)(c1ccc2c(c1)OCCCO2)N1CCN(S(=O)(=O)c2c(F)cccc2F)CC1	< 30
O=S(=O)(c1c(F)cccc1F)C1CCN(S(=O)(=O)c2ccc3c(c2)OCCO3)CC1	< 30

Biological target: T1, Pyruvate kinase PKM (Homo sapiens, UniProt P14618)
T1 sequence (P14618 2-531 limits assumed): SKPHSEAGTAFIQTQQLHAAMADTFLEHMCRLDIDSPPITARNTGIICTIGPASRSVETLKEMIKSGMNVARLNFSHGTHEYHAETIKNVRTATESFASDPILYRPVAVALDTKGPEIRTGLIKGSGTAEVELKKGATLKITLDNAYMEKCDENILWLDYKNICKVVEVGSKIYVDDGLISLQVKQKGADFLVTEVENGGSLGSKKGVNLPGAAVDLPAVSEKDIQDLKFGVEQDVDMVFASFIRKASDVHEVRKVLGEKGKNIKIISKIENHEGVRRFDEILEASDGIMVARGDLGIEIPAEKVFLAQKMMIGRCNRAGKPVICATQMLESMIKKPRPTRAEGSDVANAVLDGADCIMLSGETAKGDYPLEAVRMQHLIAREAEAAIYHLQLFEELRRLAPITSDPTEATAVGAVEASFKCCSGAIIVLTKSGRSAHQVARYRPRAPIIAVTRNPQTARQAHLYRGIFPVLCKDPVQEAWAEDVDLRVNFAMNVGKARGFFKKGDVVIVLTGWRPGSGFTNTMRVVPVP
Test: Activation of PKM2 assessed as ATP product formation at 57 uM by luminescent pyruvate kinase-luciferase coupled assay relative to fructose-1,6-bis-phosphate
In short: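 Recombinant human PKM2 (0.1 nM final) in 50 mM imidazole pH 7.2, 50 mM KCl, 7 mM MgCl2, 0.01% Tween 20, 0.05% BSA; 0.1 mM ADP, 0.5 mM PEP; 1 h at r.t., then Kinase-Glo luciferase read of ATP formed. Activation % = (c−n)/(n−i)×100 against DMSO and no-enzyme controls; 100% ≈ 2-fold over basal signal. Max response taken at 57 μM; three separate experiments.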

SMILES	Activity [%]
O=S(=O)(c1ccc2c(c1)OCCO2)N1CCN(S(=O)(=O)c2ccc3c(c2)OCCO3)CC1	89.7
Cn1ccc2cc(S(=O)(=O)N3CCN(S(=O)(=O)c4c(F)cccc4F)CC3)ccc21	91.1
O=S(=O)(c1ccc2c(c1)OCCO2)N1CCN(S(=O)(=O)c2ccc(F)cc2F)CC1	113
O=S(=O)(NCCCCCCNS(=O)(=O)c1c(F)cccc1F)c1ccc2c(c1)OCCO2	110
C[C@H]1CN(S(=O)(=O)c2c(F)cccc2F)CCN1S(=O)(=O)c1ccc2c(c1)OCCO2	109
COc1cc(F)c(S(=O)(=O)N2CCN(S(=O)(=O)c3ccc4c(c3)OCCO4)CC2)c(F)c1	91.8
O=S(=O)(c1ccc2c(c1)OCCCO2)N1CCN(S(=O)(=O)c2c(F)cccc2F)CC1	100
O=S(=O)(c1c(F)cccc1F)C1CCN(S(=O)(=O)c2ccc3c(c2)OCCO3)CC1	104

Biological target: T1, Pyruvate kinase PKM
Test: Activation of PKM1 assessed as pyruvate formation by fluorescent pyruvate kinase-lactate dehydrogenase coupled assay

SMILES	Activity
O=S(=O)(c1ccc2c(c1)OCCO2)N1CCN(S(=O)(=O)c2ccc3c(c2)OCCO3)CC1	inactive
Cn1ccc2cc(S(=O)(=O)N3CCN(S(=O)(=O)c4c(F)cccc4F)CC3)ccc21	inactive
O=S(=O)(c1ccc2c(c1)OCCO2)N1CCN(S(=O)(=O)c2ccc(F)cc2F)CC1	inactive
O=S(=O)(NCCCCCCNS(=O)(=O)c1c(F)cccc1F)c1ccc2c(c1)OCCO2	inactive
C[C@H]1CN(S(=O)(=O)c2c(F)cccc2F)CCN1S(=O)(=O)c1ccc2c(c1)OCCO2	inactive
COc1cc(F)c(S(=O)(=O)N2CCN(S(=O)(=O)c3ccc4c(c3)OCCO4)CC2)c(F)c1	inactive
O=S(=O)(c1ccc2c(c1)OCCCO2)N1CCN(S(=O)(=O)c2c(F)cccc2F)CC1	inactive
O=S(=O)(c1c(F)cccc1F)C1CCN(S(=O)(=O)c2ccc3c(c2)OCCO3)CC1	inactive

Biological target: Pyruvate kinase PKLR (Homo sapiens) (UniProt P30613)
Test: Activation of PKR assessed as ATP product formation by luminescent pyruvate kinase-luciferase coupled assay relative to control
Design: concentration or dose not given beside the values
In short: as §1

SMILES	Activity [%]
O=S(=O)(c1ccc2c(c1)OCCO2)N1CCN(S(=O)(=O)c2ccc3c(c2)OCCO3)CC1	< 30
Cn1ccc2cc(S(=O)(=O)N3CCN(S(=O)(=O)c4c(F)cccc4F)CC3)ccc21	< 30
O=S(=O)(c1ccc2c(c1)OCCO2)N1CCN(S(=O)(=O)c2ccc(F)cc2F)CC1	< 30
O=S(=O)(NCCCCCCNS(=O)(=O)c1c(F)cccc1F)c1ccc2c(c1)OCCO2	< 30
C[C@H]1CN(S(=O)(=O)c2c(F)cccc2F)CCN1S(=O)(=O)c1ccc2c(c1)OCCO2	< 30
COc1cc(F)c(S(=O)(=O)N2CCN(S(=O)(=O)c3ccc4c(c3)OCCO4)CC2)c(F)c1	< 30
O=S(=O)(c1ccc2c(c1)OCCCO2)N1CCN(S(=O)(=O)c2c(F)cccc2F)CC1	< 30
O=S(=O)(c1c(F)cccc1F)C1CCN(S(=O)(=O)c2ccc3c(c2)OCCO3)CC1	< 30

Biological target: T1, Pyruvate kinase PKM
Test: Activation of PKM1 assessed as ATP product formation by luminescent pyruvate kinase-luciferase coupled assay
In short: as §1

SMILES	Activity
O=S(=O)(c1ccc2c(c1)OCCO2)N1CCN(S(=O)(=O)c2ccc3c(c2)OCCO3)CC1	inactive
Cn1ccc2cc(S(=O)(=O)N3CCN(S(=O)(=O)c4c(F)cccc4F)CC3)ccc21	inactive
O=S(=O)(c1ccc2c(c1)OCCO2)N1CCN(S(=O)(=O)c2ccc(F)cc2F)CC1	inactive
O=S(=O)(NCCCCCCNS(=O)(=O)c1c(F)cccc1F)c1ccc2c(c1)OCCO2	inactive
C[C@H]1CN(S(=O)(=O)c2c(F)cccc2F)CCN1S(=O)(=O)c1ccc2c(c1)OCCO2	inactive
COc1cc(F)c(S(=O)(=O)N2CCN(S(=O)(=O)c3ccc4c(c3)OCCO4)CC2)c(F)c1	inactive
O=S(=O)(c1ccc2c(c1)OCCCO2)N1CCN(S(=O)(=O)c2c(F)cccc2F)CC1	inactive
O=S(=O)(c1c(F)cccc1F)C1CCN(S(=O)(=O)c2ccc3c(c2)OCCO3)CC1	inactive

Biological target: Pyruvate kinase PKLR (Homo sapiens) (UniProt P30613)
Test: Activation of PKL assessed as pyruvate formation by fluorescent pyruvate kinase-lactate dehydrogenase coupled assay relative to control
Design: concentration or dose not given beside the values

SMILES	Activity [%]
O=S(=O)(c1ccc2c(c1)OCCO2)N1CCN(S(=O)(=O)c2ccc3c(c2)OCCO3)CC1	< 30
Cn1ccc2cc(S(=O)(=O)N3CCN(S(=O)(=O)c4c(F)cccc4F)CC3)ccc21	< 30
O=S(=O)(c1ccc2c(c1)OCCO2)N1CCN(S(=O)(=O)c2ccc(F)cc2F)CC1	< 30
O=S(=O)(NCCCCCCNS(=O)(=O)c1c(F)cccc1F)c1ccc2c(c1)OCCO2	< 30
C[C@H]1CN(S(=O)(=O)c2c(F)cccc2F)CCN1S(=O)(=O)c1ccc2c(c1)OCCO2	< 30
COc1cc(F)c(S(=O)(=O)N2CCN(S(=O)(=O)c3ccc4c(c3)OCCO4)CC2)c(F)c1	< 30
O=S(=O)(c1ccc2c(c1)OCCCO2)N1CCN(S(=O)(=O)c2c(F)cccc2F)CC1	< 30
O=S(=O)(c1c(F)cccc1F)C1CCN(S(=O)(=O)c2ccc3c(c2)OCCO3)CC1	< 30
